Experiments:
[1] = system: adjuvant-induced arthritis (AIA) rat model; assay: In vivo therapeutic efficacy in adjuvant-induced arthritis; set-up: species or system SD rats; details: AIA rats, i.v. 0.75 mg/kg peptide every day for one week, n = 7, vs PBS
In short: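 Adjuvant arthritis was induced in male SD rats by s.c. CFA into the paws on Day 1 and was largely established by Day 10. Groups of n = 7, plus healthy controls, received daily i.v. PBS, free peptide or nanoparticles (0.75 mg/kg peptide) for one week. Body weight, paw thickness and joint score were recorded daily. Each paw was graded 0–4 for erythema/swelling, giving a maximum of 16 per rat. Values are mean ± SD; groups were compared by Student's t-test.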

ankle joints of AIA rats = assay: Joint histology; type: in vivo, SD rats; details: i.v. 0.75 mg/kg peptide every day for one week
In short: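 CFA-induced arthritic SD rats received daily i.v. PBS, free peptide or nanoparticles (0.75 mg/kg peptide) for one week; healthy rats served as controls. Rats were sacrificed after 14 d. Ankle joints were fixed in 4% paraformaldehyde for 3 d, decalcified in 15% EDTA-2Na and sectioned. Sections were stained with HE, or immunostained with IL-17A and MPO antibodies plus secondary antibodies. n = 7.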

[2] = system: TNF-α, IL-1β, IL-6, IL-17A in joint homogenates; assay: Inflammatory cytokines in joint homogenates of AIA rats; type: in vivo, SD rats; details: ELISA, i.v. 0.75 mg/kg peptide every day for one week, n = 7
In short: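 SD rats made arthritic on Day 1 by 50 µl CFA (10 mg/ml M. tuberculosis) injected s.c. into paws. Arthritic rats (n = 7/group) then dosed i.v. daily for one week with PBS, free peptide or nanoparticle formulation at 0.75 mg/kg peptide; untreated healthy rats as reference. After 14 d, joint tissues cut up and homogenised; TNF-α, IL-1β, IL-6, IL-17A quantified by ELISA; mean ± SD.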

[3] = system: Th17 (CD4+IL-17+) and Treg (CD4+Foxp3+) cells; assay: Flow cytometry of Th17 and Treg cells in draining lymph nodes of AIA rats; type: in vivo, SD rats; details: Day 24, n = 7
In short: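 Arthritis induced in SD rats on Day 1 by subcutaneous paw injection of 50 µl CFA (10 mg/ml Mycobacterium tuberculosis). Groups (n = 7) given i.v. PBS, free peptide or peptide-loaded nanoparticles (0.75 mg/kg peptide) daily for one week; healthy rats as normal control. On Day 24, popliteal draining lymph nodes sieved (300-mesh) to single cells; CD4+IL-17+ and CD4+Foxp3+ subsets by flow cytometry; mean ± SD.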

[4] = Biocompatibility in AIA rats: blood cell counts and body weight; type: in vivo, SD rats; details: compared to the normal group, n = 7

AMVSEFLKQAWFIENEEQEYVQTVK [Ac2–26]
paw thickness [1]: limited reduction of the paw thickness | expression of IL-17A in joint tissues (immunohistochemistry) (ankle joints of AIA rats): clearly visible | expression of MPO in joint tissues (immunohistochemistry) (ankle joints of AIA rats): slightly attenuate the expression of MPO | pathological condition of ankle joints (HE staining) (ankle joints of AIA rats; n = 7): extensive inflammation infiltration, tissue damage and cartilage destruction | expression of IL-1β in joint homogenates [2]: unable to effectively decrease the inflammatory level | expression of IL-6 in joint homogenates [2]: unable to effectively decrease the inflammatory level | expression of IL-17A in joint homogenates [2]: unable to effectively decrease the inflammatory level | expression of TNF-α in joint homogenates [2]: unable to effectively decrease the inflammatory level | proportion of Treg cells in draining lymph nodes [3]: unable to increase the proportion of Treg | count of platelets (PLT) [4]: no significant difference | count of white blood cells (WBC) [4]: no significant difference
